Test results reported in ChEMBL document CHEMBL1145212, “Fluorinated diaryl sulfides as serotonin transporter ligands: synthesis, structure-activity relationship study, and in vivo evaluation of fluorine-18-labeled compounds as PET imaging agents” (J Med Chem, 2005).

Assays:
Conditions in all cases: tested as the 18F-labelled form
Rattus norvegicus [1] = species on record: Rattus norvegicus; assay: Regional uptake of [18F]AFA in frontal cortex of rat pretreated with compound 7e; n=3; type: functional, organism-based
Rattus norvegicus [2] = species on record: Rattus norvegicus; assay: Regional uptake of [18F]AFA in hypothalamus of rat pretreated with compound GBR-12935; n=3; type: functional, organism-based
Method in brief: (§1)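 Male Sprague-Dawley rats, three per group, received blocker (2 mg/kg iv in saline) or saline only (controls) 10–15 min before about 20 µCi of tail-vein F-18 radioligand. Killed 60 min after tracer. Blood and brain regions weighed and gamma-counted. %ID/g was decay- and tail-corrected; mean ± SD.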

[3] = target: Sodium-dependent serotonin transporter (Rattus norvegicus) (UniProt P31652); assay: Specific binding of [18F]AFA in rat hypothalamus after citalopram treatment; n=3; type: functional, tissue-based
Chain of Sodium-dependent serotonin transporter (Rattus norvegicus) (P31652 whole entry): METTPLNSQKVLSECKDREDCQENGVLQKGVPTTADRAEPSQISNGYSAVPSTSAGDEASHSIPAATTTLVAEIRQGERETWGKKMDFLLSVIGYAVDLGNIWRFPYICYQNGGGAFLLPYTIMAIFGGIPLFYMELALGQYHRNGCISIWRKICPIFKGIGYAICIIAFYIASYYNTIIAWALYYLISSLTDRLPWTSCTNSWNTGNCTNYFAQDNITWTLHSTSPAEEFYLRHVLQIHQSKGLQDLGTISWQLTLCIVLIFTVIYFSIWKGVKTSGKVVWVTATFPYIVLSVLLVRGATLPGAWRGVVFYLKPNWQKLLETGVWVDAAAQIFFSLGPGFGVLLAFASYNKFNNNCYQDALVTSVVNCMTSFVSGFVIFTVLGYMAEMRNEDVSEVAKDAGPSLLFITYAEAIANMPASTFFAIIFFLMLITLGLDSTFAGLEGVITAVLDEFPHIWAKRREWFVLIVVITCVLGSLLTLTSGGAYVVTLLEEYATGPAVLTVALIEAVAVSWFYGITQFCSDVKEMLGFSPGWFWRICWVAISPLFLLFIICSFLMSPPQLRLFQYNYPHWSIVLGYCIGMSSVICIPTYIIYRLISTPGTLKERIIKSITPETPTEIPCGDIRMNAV
Method in brief: (§2)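 Rats, three per group, were pretreated iv with blocker at 2 mg/kg in saline, or with saline as control, 10–15 min before tail-vein F-18 radioligand (about 20 µCi). Killed at 60 min and regional %ID/g determined. Specific binding = (region activity − cerebellum activity)/cerebellum activity; mean ± SD.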

Rattus norvegicus [4] = species on record: Rattus norvegicus; assay: Regional uptake of [18F]AFA in hippocampus of rat pretreated with compound 7e; n=3; type: functional, organism-based
Rattus norvegicus [5] = species on record: Rattus norvegicus; assay: Regional uptake of [18F]AFA in frontal cortex of rat pretreated with compound nisoxetine; n=3; type: functional, organism-based; method in brief: as §1
Rattus norvegicus [6] = species on record: Rattus norvegicus; assay: Regional uptake of [18F]AFA in cerebellum of rat pretreated with compound GBR-12935; n=3; type: functional, organism-based; method in brief: as §1
[7] = target: Sodium-dependent serotonin transporter (Rattus norvegicus) (UniProt P31652); assay: Specific binding in rat hypothalamus at 30 min postinjection in vivo; type: functional, organism-based
Method in brief: (§3)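 Male Sprague-Dawley rats, n=3 per time point, received about 20 µCi of F-18 radioligand in saline iv by tail vein and were killed at 10–120 min. %ID/g was measured with decay and tail-residual correction. Hypothalamic specific binding = (%ID/g hypothalamus − %ID/g cerebellum)/%ID/g cerebellum; mean ± SD.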

Rattus norvegicus [8] = species on record: Rattus norvegicus; assay: Regional uptake of [18F]AFA in frontal cortex of rat pretreated with compound GBR-12935; n=3; type: functional, organism-based; method in brief: as §1
[9] = target: Sodium-dependent serotonin transporter (Rattus norvegicus) (UniProt P31652); assay: Specific binding in rat hypothalamus at 10 min postinjection in vivo; type: functional, organism-based; method in brief: as §3
[10] = target: Sodium-dependent serotonin transporter (Rattus norvegicus) (UniProt P31652); assay: Specific binding of [18F]AFA in rat frontal cortex after GBR-12935 treatment; n=3; type: functional, tissue-based; method in brief: as §2
[11] = target: Sodium-dependent serotonin transporter (Rattus norvegicus) (UniProt P31652); assay: Specific binding in rat hypothalamus at 120 min postinjection in vivo; type: functional, organism-based; method in brief: as §3
Rattus norvegicus [12] = species on record: Rattus norvegicus; assay: Regional uptake of [18F]AFA in cerebellum of rat pretreated with compound 7e; n=3; type: functional, organism-based
Rattus norvegicus [13] = species on record: Rattus norvegicus; assay: Regional uptake of [18F]AFA in hippocampus of rat pretreated with compound nisoxetine; n=3; type: functional, organism-based; method in brief: as §1
[14] = target: Sodium-dependent serotonin transporter (Rattus norvegicus) (UniProt P31652); assay: Specific binding of [18F]AFA in rat striatum after GBR-12935 treatment; n=3; type: functional, tissue-based; method in brief: as §2
[15] = target: Sodium-dependent serotonin transporter (Rattus norvegicus) (UniProt P31652); assay: Specific binding of [18F]AFA in rat hypothalamus after nisoxetine treatment; n=3; type: functional, tissue-based; method in brief: as §2
[16] = target: Sodium-dependent serotonin transporter (Rattus norvegicus) (UniProt P31652); assay: Specific binding of [18F]-AFA in rat striatum after nisoxetine treatment; n=3; type: functional, tissue-based; method in brief: as §2
Rattus norvegicus [17] = species on record: Rattus norvegicus; assay: Regional uptake of [18F]AFA in blood of rat pretreated with compound nisoxetine; n=3; type: functional, organism-based; method in brief: as §1
[18] = target: Sodium-dependent serotonin transporter (Rattus norvegicus) (UniProt P31652); assay: Specific binding of [18F]AFA in rat frontal cortex after citalopram treatment; n=3; type: functional, tissue-based; method in brief: as §2
Rattus norvegicus [19] = species on record: Rattus norvegicus; assay: Regional uptake of [18F]-AFA in blood of rat pretreated with compound GBR-12935; n=3; type: functional, organism-based; method in brief: as §1
[20] = target: Sodium-dependent serotonin transporter (Rattus norvegicus) (UniProt P31652); assay: Specific binding of [18F]AFA in rat thalamus after citalopram treatment; n=3; type: functional, tissue-based; method in brief: as §2
Rattus norvegicus [21] = species on record: Rattus norvegicus; assay: Regional uptake of [18F]AFA in blood of rat pretreated with compound 7e; n=3; type: functional, organism-based
Rattus norvegicus [22] = species on record: Rattus norvegicus; assay: Regional uptake of [18F]AFA in striatum of rat pretreated with compound citalopram; n=3; type: functional, organism-based; method in brief: as §1
Rattus norvegicus [23] = species on record: Rattus norvegicus; assay: Regional uptake of [18F]AFA in striatum of rat pretreated with compound nisoxetine; n=3; type: functional, organism-based; method in brief: as §1
[24] = target: Sodium-dependent serotonin transporter (Rattus norvegicus) (UniProt P31652); assay: Specific binding in rat hypothalamus at 60 min postinjection in vivo; type: functional, organism-based; method in brief: as §3
Rattus norvegicus [25] = species on record: Rattus norvegicus; assay: Regional uptake of [18F]AFA in thalamus of rat pretreated with compound nisoxetine; n=3; type: functional, organism-based; method in brief: as §1

- Specific binding [3]: 1 %ID/g
- Specific binding [7]: 2.22 %ID/g
- Specific binding [9]: 0.96 %ID/g
- Specific binding [10]: 1.98 %ID/g
- Specific binding (dimensionless ratio) [11]: 4.5
- Specific binding [14]: 2.62 %ID/g
- Specific binding [15]: 4 %ID/g
- Specific binding [16]: 2.1 %ID/g
- Specific binding [18]: 0.31 %ID/g
- Specific binding [20]: 0.89 %ID/g
- Specific binding [24]: 3.35 %ID/g
SMILES: CN(C)Cc1ccccc1Sc1ccc(CCF)cc1N
- Uptake (Rattus norvegicus [1]): 0.1 %ID/g
- Uptake (Rattus norvegicus [2]): 0.32 %ID/g
- Uptake (Rattus norvegicus [4]): 0.11 %ID/g
- Uptake (Rattus norvegicus [5]): 0.19 %ID/g
- Uptake (Rattus norvegicus [6]): 0.06 %ID/g
- Uptake (Rattus norvegicus [8]): 0.17 %ID/g
- Uptake (Rattus norvegicus [12]): 0.07 %ID/g
- Uptake (Rattus norvegicus [13]): 0.17 %ID/g
- Uptake (Rattus norvegicus [17]): 0.06 %ID/g
- Uptake (Rattus norvegicus [19]): 0.06 %ID/g
- Uptake (Rattus norvegicus [21]): 0.06 %ID/g
- Uptake (Rattus norvegicus [22]): 0.09 %ID/g
- Uptake (Rattus norvegicus [23]): 0.21 %ID/g
- Uptake (Rattus norvegicus [25]): 0.29 %ID/g
